{
  "source": "paper PMC5437736",
  "about": "(Molecular Therapy. Methods & Clinical Development, 2017)",
  "key": {"HeLa 705 cells [1]": {"system": "HeLa 705 cells", "experiment": "WST-1 cell proliferation/viability assay", "type": "cell-based, human", "conditions": "20% DMSO in complete growth medium, 24 hr, positive control", "in_short": "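Cells seeded at 7 × 10³ per well 24 hr ahead, then exposed 24 hr to peptide at several concentrations in complete medium. WST-1 added at 1:10 final dilution after 20 hr and incubated 4 hr. Plate shaken 1 min; formazan read at 450 nm against 650 nm reference. Controls: 20% DMSO (v/v) for 24 hr and H2O2 at two levels. Mean of at least three experiments with SD.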"}, "[2]": {"experiment": "Solubility in MilliQ water", "type": "physicochemical", "conditions": "compared with unlabelled peptide"}, "HeLa 705 cells [3]": {"system": "HeLa 705 cells", "experiment": "Subcellular uptake by spectrofluorometry after isolation of mitochondria", "type": "cell-based, human", "conditions": "5 μM, 24 hr; for compartment of main accumulation: membranes, cytosol, mitochondria fractions", "in_short": "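HeLa 705 cells grown in flasks for 24 hr, treated 24 hr with fluorescein-labelled peptide, then scraped at about 90% confluence. Reagent-based kit with differential centrifugation (700 × g 10 min, then 12,000 × g 15 min, 4°C) gave membrane, cytosol and mitochondrial fractions. Fluorescein read at […] and normalised to untreated cells. Mean ± SD of three experiments; one-way ANOVA.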"}, "[4]": {"system": "mitochondrial membrane potential in HeLa 705 cells", "experiment": "Mitochondrial membrane potential", "type": "cell-based, human", "conditions": "5 μM peptide 24 hr, TMRE fluorescence, n = 3; for mitochondrial membrane potential (Δψm) with H2O2 (oxidative stress): H2O2 200 μM for 2 hr", "in_short": "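HeLa 705 cells seeded 24 hr ahead and treated 24 hr with peptide. In the stress arm, a 2 hr H2O2 exposure preceded the 24 hr incubation at 37°C, 5% CO2. TMRE added at 400 nM final for 30 min in the dark, then PBS wash and 0.2% BSA in PBS. Read at ex 549/em 575 nm, as percent of untreated cells or untreated + H2O2. FCCP and H2O2 served as controls. Mean ± SD of three experiments; one-way ANOVA.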"}, "different cell lines": {"system": "different cell lines", "conditions": "high concentration (100 μM); cited from earlier work"}, "[5]": {"conditions": "read-out: EC50 of the hydroxyl radical scavenging reaction; cited from earlier work"}, "HeLa 705 cells [6]": {"system": "HeLa 705 cells", "experiment": "Fluorescence microscopy, cellular uptake and localization", "type": "cell-based, human", "conditions": "carboxyfluorescein-labelled peptide 5 μM, 4 hr, 200 nM TMRE", "in_short": "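HeLa 705 cells given carboxyfluorescein-labelled peptides for 4 hr; untreated cells got fresh medium in parallel. Mitochondria stained with 200 nM TMRE (20 min at 37°C per methods; added 30 min pre-imaging per legend) and nuclei with Hoechst 33342 (10 min). Inverted fluorescence microscope with 10×/40× dry and 63× oil objectives, held at 36 ± 1°C. Excitation/emission: Hoechst 346/497 nm, FAM 494/519 nm, TMRE 535/575 nm.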"}, "Dynamic light scattering": {"experiment": "Dynamic light scattering", "type": "physicochemical", "conditions": "MilliQ H2O or cell culture media, 5 μM", "in_short": "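Test compound dissolved either in DMEM with 10% FBS or in MilliQ water adjusted to pH 7.4. Dynamic light scattering gave hydrodynamic mean diameter and zeta potential. Data plotted as size distribution by intensity.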"}, "[7]": {"system": "mitochondrial superoxide in HeLa 705 cells", "experiment": "Superoxide anion scavenging assay", "type": "cell-based, human", "conditions": "5 μM, 24 hr, MitoSOX fluorescence, mean of three experiments", "in_short": "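HeLa 705 cells seeded at 7 × 10³ per well, recovered 24 hr, then exposed to peptide for 24 hr. MitoSOX Red working solution in HBSS/Ca/Mg added for 10 min at 37°C, 5% CO2, in the dark. Cells washed with 0.2% BSA in PBS and read at ex 510/em 580 nm. Signal normalised to antimycin A-treated cells or to a reference peptide. Mean ± SD of three experiments.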"}, "cells": {"system": "cells", "conditions": "1-hr treatment with 1 mM of GSH; cited from earlier work"}},
  "note": "Non-standard residues stand in square brackets, D forms with d. No end group written: not given here. Dmt = Cc1cc(O)cc(C)c1C[C@H](N)C(=O)O; Orn = NCCC[C@H](N)C(=O)O",
  "data": [
    {"compound": "C[S+](C)[O-]", "note": "[DMSO]", "values": [
      {"measurement": "cell viability", "setting": "HeLa 705 cells [1]", "result": "approximately 20%"}
    ]},
    {"compound": "FAM-D-Arg-Dmt-Orn-Phe-NH2 [FAM-mtCPP1]", "values": [
      {"measurement": "effect of the carboxyfluorescein moiety on solubility", "setting": "[2]", "result": "did not decrease the solubility"},
      {"measurement": "increase in cytosol fraction between FAM-UPF25 and FAM-mtCPP1", "setting": "HeLa 705 cells [3]; carboxyfluorescein F.I., direction not given", "result": 2, "unit": "fold"}
    ]},
    {"compound": "FAM-D-Arg-Dmt-Orn-Phe-Tyr(Me)-Glu-Cys-Gly-NH2 [FAM-mtgCPP]", "values": [
      {"measurement": "effect of the carboxyfluorescein moiety on solubility", "setting": "[2]", "result": "did not decrease the solubility"},
      {"measurement": "presence in membranes fraction", "setting": "HeLa 705 cells [3]; carboxyfluorescein F.I.", "result": "same extent as FAM-mtCPP1"},
      {"measurement": "compartment of main accumulation", "setting": "HeLa 705 cells [3]", "result": "mainly accumulated in the mitochondria"}
    ]},
    {"compound": "FAM-Tyr(Me)-Glu-Cys-Gly-NH2 [FAM-UPF25]", "values": [
      {"measurement": "effect of the carboxyfluorescein moiety on solubility", "setting": "[2]", "result": "slightly decreased"},
      {"measurement": "compartment of main accumulation", "setting": "HeLa 705 cells [3]", "result": "mainly accumulates in membranes"}
    ]},
    {"compound": "Y(Me)ECG-NH2 (N-terminus assumed; SMILES COc1ccc(C[C@H](N)C(=O)N[C@@H](CCC(=O)O)C(=O)N[C@@H](CS)C(=O)NCC(N)=O)cc1) [UPF25]", "values": [
      {"measurement": "mitochondrial membrane potential (Δψm) without H2O2", "setting": "[4]", "result": "decreased"},
      {"measurement": "mitochondrial membrane potential (Δψm) with H2O2 (oxidative stress)", "setting": "[4]", "result": "partially rescue"},
      {"measurement": "effect on viability of different cell lines", "setting": "different cell lines", "result": "did not affect the viability"},
      {"measurement": "EC50", "setting": "[5]", "result": "~0.03", "unit": "µM"}
    ]},
    {"compound": "[dR][Dmt][Orn]FY(Me)ECG-NH2 (N-terminus assumed; SMILES COc1ccc(C[C@H](NC(=O)[C@H](Cc2ccccc2)NC(=O)[C@H](CCCN)NC(=O)[C@H](Cc2c(C)cc(O)cc2C)NC(=O)[C@H](N)CCCNC(=N)N)C(=O)N[C@@H](CCC(=O)O)C(=O)N[C@@H](CS)C(=O)NCC(N)=O)cc1) [mtgCPP]", "values": [
      {"measurement": "mitochondrial localization (merge with TMRE)", "setting": "HeLa 705 cells [6]", "result": "partially targets the mitochondria"},
      {"measurement": "mitochondrial membrane potential (Δψm) with H2O2 (oxidative stress)", "setting": "[4]", "result": "close to the healthy situation"},
      {"measurement": "aggregation (from DLS size)", "setting": "Dynamic light scattering", "result": "forming aggregates"},
      {"measurement": "improvement of superoxide anion scavenging ability compared with UPF25", "setting": "[7]", "result": 3, "unit": "fold"},
      {"measurement": "improvement of superoxide anion scavenging ability compared with mtCPP1", "setting": "[7]", "result": 2, "unit": "fold"}
    ]},
    {"compound": "glutathione [GSH]", "values": [
      {"measurement": "uptake of GSH in cells", "setting": "cells", "result": "≈ 1.5 μM"}
    ]}
  ]
}
